The record followed here is ChEMBL document CHEMBL1158469 (J Med Chem, 2009).

Activity calls are given as the source filed them. No cut-off for these calls is given here.

Series [1] has as its system Mus musculus. Description: Toxicity in BALB/c mouse assessed as weight loss at 25 mg/kg, ip administered as single dose after 14 days. Type of series: organism-based. Also on record: dose 25 mg/kg, route intraperitoneal. As to conditions: in vivo, 336 h.
Series [2] deals with Mus musculus. Description: Reduction of spleen weight in human Bcl2 expressing B6 transgenic mouse at 42 umol/kg, ip administered as single dose after 24 hrs. In kind it is functional. Also on record: scale not given: the % may be the effect or the level left.
Series [3] deals with Mus musculus. Description: Toxicity in human Bcl2 expressing B6 transgenic mouse assessed as gastrointestinal toxicity at 42 umol/kg, ip administered as single dose. Type of series: organism-based. The conditions noted are these: in vivo.
The subject of series [4] is Mus musculus. Description: Reduction of spleen weight in human Bcl2 expressing B6 transgenic mouse at 72 umol/kg, ip administered as single dose after 24 hrs. In kind it is functional. Also noted: scale not given: the % may be the effect or the level left. The method in brief:
(§1)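 Age- and sex-matched B6Bcl2 transgenic mice (human BCL-2/IgH minigene, B cells accumulating in spleen), free of aggressive lymphoma. Single ip injection at 72 μmol/kg in 500 μL ethanol:Cremophor EL:saline 10:10:80; controls got vehicle alone. Killed with Avertin after 24 h and spleen weighed. Shrinkage expressed as percentage of maximum spleen-weight reduction.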

Series [5] deals with Mus musculus. Description: Toxicity in BALB/c mouse assessed as mortality at 25 mg/kg, ip administered as single dose after 14 days. As to conditions: in vivo, 336 h. Type of series: organism-based. Also on record: dose 25 mg/kg, route intraperitoneal.
The test system of series [6] is Mus musculus. Description: Induction of spleen weight shrinkage in human Bcl2 expressing B6 transgenic mouse at 72 umol/kg, ip administered as single dose after 24 hrs. In kind it is functional. An outline of the steps: as §1
Series [7] deals with Mus musculus. Description: Toxicity in BALB/c mouse assessed as mortality at 75 mg/kg, ip administered as single dose after 14 days. Also noted: dose 75 mg/kg, route intraperitoneal. As to conditions: in vivo, 336 h. In kind it is organism-based.
Series [8] deals with Mus musculus. Description: Toxicity in mouse assessed as reduction of spleen weight at 42 mg/kg, ip. In kind it is organism-based. Also noted: dose 42 mg/kg, route intraperitoneal. As to conditions: in vivo. The method in brief: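 B6Bcl2 transgenic mice, six per group, given a single ip dose of 42 mg/kg (60 μmol/kg) in ethanol:Cremophor EL:saline 10:10:80; six vehicle-injected controls. Spleens weighed 24 h after injection. Data are means ± S.E. (n = 6).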

Series [9] relates to Mus musculus. Description: Toxicity in human Bcl2 expressing B6 transgenic mouse assessed as weight loss at 42 umol/kg, ip administered as single dose. Type of series: organism-based. As to conditions: in vivo.
A short description of series [10]: Stability in rat liver microsome at 4 uM after 1 hr. Type of series: ADME. The conditions noted are these: liver microsomes, read-out: Stability. An outline of the steps:
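Compound incubated for 1 h in rat microsomal preparations; percentage of parent remaining was reported.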

The nature of series [11]: Stability in rat plasma after 1 hr at 37.5 degC. In kind it is ADME, cell-free. As to conditions: read-out: Stability. An outline of the steps:
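Compound incubated in rat plasma for 1 h; percentage of parent remaining was reported.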

The nature of series [12]: Chemical stability after 60 days at room temperature by HPLC/LC-MS analysis. In kind it is physicochemical. The conditions noted are these: 1440 h. The method in brief: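 Solid compounds stored in air at room temperature for 60 days. Stability followed by HPLC combined with LC-MS.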
Series [13] relates to Mus musculus. Description: Toxicity in BALB/c mouse assessed as weight loss at 75 mg/kg, ip after 5 days. Type of series: organism-based. Also on record: dose 75 mg/kg, route intraperitoneal. The conditions noted are these: in vivo, 120 h. The method in brief: (§2)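 Tolerability study in five mice given a single ip dose of 100, 75, 50 or 25 mg/kg. Animals observed for 14 days, recording body weight loss as morbidity and mortality.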

Series [14] can be described thus: Membrane permeability assessed as drug permeation at 100 uM at pH 7.2 after 8 hrs by PAMPA. In kind it is ADME. The conditions noted are these: pH 7.2, 8 h.
Series [15] is described as follows: Cytotoxicity against wild type mouse fibroblast assessed as induction of cell death at 10 uM by FITC-annexin V and propidium iodide assay. In kind it is cell-based. An outline of the steps: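 Wild-type MEFs seeded at half a million per well in DMEM with 10% FCS. Next day compound added at 0, 2.5, 5.0, 7.5 or 10 μM. On the following day, floating and trypsinized adherent cells were pooled and stained with Annexin V-FITC and PI in binding buffer. Analyzed by flow cytometry, with double-negative cells counted as viable.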

Series [16] deals with Mus musculus. Description: Gastrointestinal toxicity in human Bcl2 expressing B6 transgenic mouse at 50 mg/kg, ip administered as single dose after 24 hrs. In kind it is organism-based. Also on record: dose 50 mg/kg, route intraperitoneal. As to conditions: in vivo.
Series [17] concerns Mus musculus. Description: Toxicity in BALB/c mouse assessed as weight loss at 50 mg/kg, ip administered as single dose after 14 days. Type of series: organism-based. Also on record: dose 50 mg/kg, route intraperitoneal. The conditions noted are these: in vivo, 336 h. The method in brief: as §2
Series [18] deals with Mus musculus. Description: Toxicity in BALB/c mouse assessed as mortality at 50 mg/kg, ip administered as single dose after 14 days. Type of series: organism-based. The conditions noted are these: in vivo, 336 h. Also noted: dose 50 mg/kg, route intraperitoneal.
The test system of series [19] is Mus musculus. Description: Toxicity in human Bcl2 expressing B6 transgenic mouse administered as single dose at 72 umol/kg, ip after 24 hrs. Type of series: organism-based. As to conditions: in vivo.
The target of series [20] is Bcl-2-like protein 1 (Homo sapiens) (UniProt Q07817). Description: Inhibition of Bcl-xL at 200 uM by 1D 1H NMR binding assay.
For series [21], the system named is Mus musculus. Description: Toxicity in BALB/c mouse assessed as mortality at 100 mg/kg, ip administered as single dose after 14 days. The conditions noted are these: in vivo, 336 h. Type of series: organism-based. Also on record: dose 100 mg/kg, route intraperitoneal.
For series [22], the system named is Mus musculus. Description: Toxicity in BALB/c mouse assessed as recovery of weight loss administered as single ip dose after 14 days. Type of series: organism-based. As to conditions: in vivo, 336 h. The method in brief: as §2

Bcl-2-like protein 1 (Homo sapiens), sequence (Q07817 whole entry): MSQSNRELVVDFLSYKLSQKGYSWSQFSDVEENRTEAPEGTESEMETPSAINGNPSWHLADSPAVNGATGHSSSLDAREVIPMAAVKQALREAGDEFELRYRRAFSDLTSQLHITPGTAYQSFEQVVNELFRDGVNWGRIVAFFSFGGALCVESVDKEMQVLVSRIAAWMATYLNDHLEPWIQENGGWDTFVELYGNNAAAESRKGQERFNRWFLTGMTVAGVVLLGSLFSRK

For `Cc1cc2c(C(=O)NCC(C)c3ccccc3)c(O)c(O)cc2c(O)c1-c1c(C)cc2c(C(=O)NCC(C)c3ccccc3)c(O)c(O)cc2c1O` (configuration not stated), the Activity result with Mus musculus [1] was “Non-toxic”; in the series on Mus musculus [2], 70%; in the series with Mus musculus [3] it was “Non-toxic”; in the series with Mus musculus [4], 40%; in the series with Mus musculus [5] it was “Non-toxic”; with Mus musculus [6], 85%. For the same compound, the Activity result in the series on Mus musculus [7] is on record as “Non-toxic”; with Mus musculus [8] it was “Non-toxic”; in the series with Mus musculus [9], 7.8%; with Mus musculus [13], “Non-toxic”; in [15], 80%; in the series with Mus musculus [16] it was “Toxic”. The Activity entry is on record as “<= 15%” in the series on Mus musculus [17]; “Non-toxic” in the series on Mus musculus [18]; “Toxic” in the series on Mus musculus [19]; “Non-toxic” in the series on Mus musculus [21]; 80% with Mus musculus [22]. Further, in series [10], the remaining at 1 h, 4 µM amounted to 76%. In addition, the remaining at 1 h in [11] came to 96%. In addition, the Stability entry in series [12] is recorded as “Stable”. Further, the logPe in [14] was -7.51 log cm/s. Also, the outcome in series [20] was Active.
